Experimental data reported in ChEMBL document CHEMBL3351723, “New derivatives of lupane triterpenoids disturb breast cancer mitochondria and induce cell death” (Bioorg Med Chem, 2014).
Active and inactive are the calls of the source. No cut-off for these calls is given here.

Key:
BJ = assay: Cytotoxicity against human BJ cells at 0.125 to 2 ug/ml after 1 to 5 days by sulforhodamine B assay; assay type: cell-based
Summary of the method: (§1)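 Non-tumor cells seeded at 2×10^4 cells/ml and treated 24 h after seeding, in high-glucose DMEM with pyruvate, 10% FBS and penicillin-streptomycin, 37°C, 5% CO2. Compound exposure 0.125–2 μg/ml for 1, 3 and 5 days, with vehicle controls. Cells fixed and stained with sulforhodamine B for total cell mass. Data given as % of untreated control at each time point; five independent experiments.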

[1] = Cytotoxicity against human MCF12A cells at 0.125 to 2 ug/ml after 1 to 5 days by sulforhodamine B assay; assay type: cell-based; settings: mcf-12a; summary of the method: as §1
[2] = Cell cycle arrest against human Hs578T cells assessed as increase in cells at G0/G1 phase at 0.5 ug/ml after 24 to 48 hrs by propidium iodide staining based flow cytometry; assay type: functional; settings: Hs-578T
Summary of the method: (§2)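 Log-phase Hs578T cells exposed 24 and 48 h to 0.5 μg/ml. Adherent plus floating cells fixed in cold 70% ethanol, kept overnight at -20°C, washed into PBS-T (132 mM NaCl, 4 mM KCl, 1.2 mM NaH2PO4, 0.1% Tween). Treated with 20 μg/ml RNase for 45 min at 37°C, then propidium iodide for 30 min at 37°C. Phase percentages read by flow cytometry. Mean ± SEM, 5 experiments.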

Hs-578T [3] = assay: Cytotoxicity against human Hs578T cells at 0.125 to 2 ug/ml incubated for 6 hrs folowed by drug wash out and fresh medium addition and measured 5 days after wash out; assay type: functional, cell-based
[4] = Cell cycle arrest against human Hs578T cells assessed as decrease in cells at S phase at 0.5 ug/ml after 24 to 48 hrs by propidium iodide staining based flow cytometry; assay type: functional; settings: Hs-578T; summary of the method: as §2
MCF7 [5] = assay: Cytotoxicity against human MCF7 cells at 0.125 to 2 ug/ml after 1 to 5 days by sulforhodamine B assay in presence of taxol; assay type: functional, cell-based
MDA-MB-231 [6] = assay: Cytotoxicity against human MDA-MB-231 cells at 0.125 to 2 ug/ml after 1 to 5 days by sulforhodamine B assay in presence of taxol; assay type: functional, cell-based
Hs-578T [7] = assay: Cytotoxicity against human Hs578T cells at 0.125 to 2 ug/ml after 1 to 5 days by sulforhodamine B assay in presence of taxol; assay type: functional, cell-based
[8] = Cell cycle arrest against human Hs578T cells assessed as decrease in cells at G2/M phase at 0.5 ug/ml after 24 to 48 hrs by propidium iodide staining based flow cytometry; assay type: functional; settings: Hs-578T; summary of the method: as §2
MCF7 [9] = assay: Cytotoxicity against human MCF7 cells at 0.125 to 2 ug/ml after 1 to 5 days by sulforhodamine B assay; assay type: functional, cell-based
Summary of the method: (§3)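 Sulforhodamine B growth assay in high-glucose DMEM with 10% FBS. Cancer cells seeded at 1×10^4 cells/ml; compound (0.125–2 μg/ml) added 24 h after seeding and left for 1, 3 or 5 days. Cells fixed, total mass stained. Expressed as % of untreated cells at the same time point. Mean ± SEM, five independent experiments.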

MDA-MB-231 [10] = assay: Cytotoxicity against human MDA-MB-231 cells at 0.125 to 2 ug/ml after 1 to 5 days by sulforhodamine B assay; assay type: functional, cell-based; summary of the method: as §3
Hs-578T [11] = assay: Cytotoxicity against human Hs578T cells at 0.125 to 2 ug/ml after 1 to 5 days by sulforhodamine B assay; assay type: functional, cell-based; summary of the method: as §3

SMILES	Activity (BJ)	Activity [1]	G0/G1 cell cycle arrest [2]	inhibition (Hs-578T [3])	inhibition [4]	Activity [2]	inhibition (MCF7 [5])	inhibition (MDA-MB-231 [6])	inhibition (Hs-578T [7])	inhibition [8]	inhibition (MCF7 [9])	inhibition (MDA-MB-231 [10])	inhibition (Hs-578T [11])
C=C(C)[C@@H]1CC[C@]2(COC(=O)C[n+]3ccc(C)cc3C)CC[C@]3(C)[C@H](CC[C@@H]4[C@@]5(C)CC[C@H](OC(=O)C[n+]6ccc(C)cc6C)C(C)(C)[C@@H]5CC[C@]43C)[C@@H]12.[Cl-].[Cl-]	Toxic	Toxic	Active	Active	Active	–	–	–	–	–	–	–	–
C=C(C)[C@@H]1CC[C@]2(COC(=O)C(C)[n+]3ccc(N(C)C)cc3)CC[C@]3(C)[C@H](CC[C@@H]4[C@@]5(C)CC[C@H](OC(=O)C(C)[n+]6ccc(N(C)C)cc6)C(C)(C)[C@@H]5CC[C@]43C)[C@@H]12.[Cl-].[Cl-] (some centres not stated)	Toxic	Toxic	–	Active	Active	Active	Active	Active	Active	Active	–	–	–
C=C(C)[C@@H]1CC[C@]2(COC(=O)CCC[n+]3ccc(N(C)C)cc3)CC[C@]3(C)[C@H](CC[C@@H]4[C@@]5(C)CC[C@H](OC(=O)CCC[n+]6ccc(N(C)C)cc6)C(C)(C)[C@@H]5CC[C@]43C)[C@@H]12.[Br-].[Br-]	Toxic	Toxic	–	Active	Active	Active	–	–	–	–	Active	Active	Active
